Laboratory results published in ChEMBL document CHEMBL4373742, “Novel thiazolidinedione-hydroxamates as inhibitors of Mycobacterium tuberculosis virulence factor Zmp1” (Eur J Med Chem, 2020).
Active and inactive are the calls of the source. No cut-off for these calls is given here.

Experiments:
[1] = Inhibition of Mycobacterium tuberculosis Zinc metalloprotease-1 using angiotensin 2 as substrate preincubated for 3 mins and measured after 20 mins by MALDI-TOF MS analysis
Procedure, shortened: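 Zmp1 digestion of human angiotensin II in NH4HCO3 at 37 °C: 3 min preincubation with inhibitor, then 20 min reaction with recombinant Mtb Zmp1, monitored by MALDI-TOF MS. IC50 derived from slope ratios, inhibited versus control, at three inhibitor concentrations within 20–80 µM.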

[2] = Cytotoxicity against mouse RAW264.7 cells assessed as reduction in cell viability after 24 hrs by neutral red dye based assay
Procedure, shortened: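 Neutral red uptake assay on RAW264.7 murine macrophages in DMEM + 10% heat-inactivated FCS, 40.000 cells/well, seeded the day before. Two-fold serial dilutions from 128 µM final. Exposure 24 h at 37 °C, 5% CO2; then neutral red for 3 h, extraction with 1:1 ethanol/acetic acid. OD read at 530 nm (reference 620 nm).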

[3] = system: Mycobacterium tuberculosis; assay: Inhibition of Mycobacterium tuberculosis Zinc metalloprotease-1 at 40 uM using angiotensin 2 as substrate preincubated for 3 mins and measured after 20 mins by MALDI-TOF MS analysis relative to control
Procedure, shortened: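 Human angiotensin II substrate in NH4HCO3 was preincubated 3 min at 37 °C with inhibitor in acetone (acetone alone for control). Recombinant Mtb Zmp1 was added and the reaction ran 20 min at 37 °C. Cleavage was followed by MALDI-TOF MS (reflectron positive mode). Inhibition rate at 40 µM was taken as the inverted ratio of time-course slopes, inhibited versus control. Phosphoramidon reference at 40 µM final.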

[4] = system: Mycobacterium tuberculosis; assay: Antimycobacterial activity against Mycobacterium tuberculosis H37Ra infected in mouse RAW264.7 cells assessed as inhibition of intracellular bacterial growth at 10 uM after 24 hrs by luciferase reporter gene based assay relative to control; type: functional; details: RAW264.7, 24 h, read-out: INH
Procedure, shortened: (§1)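 Murine RAW264.7 macrophages (DMEM + 10% heat-inactivated FCS, 37 °C, 5% CO2; 40.000 cells/well) infected 2 h at 37 °C with luciferase-reporter Mtb H37Ra (pSMT1) at MOI 10. Extracellular bacteria were killed with 100 µg/ml gentamicin for 1 h. Compounds were given at 10 and 100 µM final; isoniazid reference 0.1 µM. After 24 h, cells were lysed in 1% Triton X-100 and read by luminescence after n-decanal addition. Inhibition % was calculated versus untreated control; mean of triplicates.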

[5] = system: Mycobacterium tuberculosis; assay: Antimycobacterial activity against Mycobacterium tuberculosis H37Ra infected in mouse RAW264.7 cells assessed as inhibition of intracellular bacterial growth at 10 uM after 24 hrs by luciferase reporter gene based assay; type: functional, organism-based; procedure, shortened: as §1
[6] = Selectivity index, ratio of CC50 for mouse RAW264.7 cells to MIC90 for antimycobacterial activity against Mycobacterium tuberculosis H37Rv; type: toxicity; details: read-out: Selectivity Index
[7] = system: Mycobacterium tuberculosis; assay: Antimycobacterial activity against Mycobacterium tuberculosis H37Ra infected in mouse RAW264.7 cells assessed as inhibition of intracellular bacterial growth at 100 uM after 24 hrs by luciferase reporter gene based assay; type: functional, organism-based; procedure, shortened: as §1
[8] = system: Mycobacterium tuberculosis; assay: Antimycobacterial activity against Mycobacterium tuberculosis H37Ra infected in mouse RAW264.7 cells assessed as inhibition of intracellular bacterial growth at 100 uM after 24 hrs by luciferase reporter gene based assay relative to control; type: functional; details: RAW264.7, 24 h; procedure, shortened: as §1

For CC(C(=O)NOCc1ccccc1)N1C(=O)S/C(=C\c2ccc(F)cc2)C1=O (centres undefined), the IC50 [1] was 20 to 160 µM, the CC50 at 24 h [2] was > 128 µM and the inhibition [3] was 95.8%. For the same molecule, the percent inhibition of intracellular bacterial growth at 10 µM [4] was 25.1%.

With O=C(CN1C(=O)S/C(=C\c2ccc(F)cc2)C1=O)NOCc1ccccc1 the IC50 [1] was 20 to 160 µM, the CC50 at 24 h [2] was > 128 µM and the inhibition [3] was 78.3%. For the same molecule, the percent inhibition of intracellular bacterial growth at 10 µM [4] was 20.6%.

In the case of CCCC/C=C1\SC(=O)N(CC(=O)NOCc2ccccc2)C1=O, the IC50 [1] is reported as 20 to 160 µM, the CC50 at 24 h [2] is reported as > 128 µM and the inhibition [5] is reported as “inactive”. The inhibition [3] was 99.8%.

For CCCC/C=C1\SC(=O)N(C(C)C(=O)NOCc2ccccc2)C1=O (centres undefined), the IC50 [1] was 20 to 160 µM, the CC50 at 24 h [2] was 43.9 µM and the selectivity ratio [6] was > 0.7. The inhibition [5] was “inactive” and the inhibition [3] was 37.1%.

With O=C(CN1C(=O)S/C(=C\c2ccccc2)C1=O)NOCc1ccccc1 the IC50 [1] was 20 to 160 µM, the CC50 at 24 h [2] was > 128 µM and the inhibition [3] was 59.5%. For the same molecule, the percent inhibition of intracellular bacterial growth at 10 µM [4] was 38.3%.

For C=CCONC(=O)C(C)N1C(=O)CSC1=O (centres undefined), the IC50 [1] was 20 to 160 µM, the CC50 at 24 h [2] was > 128 µM and the inhibition [3] was 57.9%. It also gave a percent inhibition of intracellular bacterial growth at 10 µM [4] of 21.6%.

In the case of C=CCONC(=O)C(C)N1C(=O)S/C(=C\c2ccc(F)cc2)C1=O (centres undefined), the IC50 [1] is reported as 20 to 160 µM, the CC50 at 24 h [2] is reported as > 128 µM and the inhibition [3] is reported as 95.5%.

For C=CCONC(=O)C(C)N1C(=O)S/C(=C\CCCC)C1=O (centres undefined), the IC50 [1] was 20 to 160 µM, the CC50 at 24 h [2] was > 128 µM and the inhibition [3] was 34.7%.

In the case of C=CCONC(=O)CN1C(=O)CSC1=O, the IC50 [1] is reported as 20 to 160 µM, the CC50 at 24 h [2] is reported as > 128 µM and the inhibition [3] is reported as 92.2%. The percent inhibition of intracellular bacterial growth at 10 µM [4] was 30.2%.

With C=CCONC(=O)CN1C(=O)S/C(=C\CCCC)C1=O the IC50 [1] was 18 µM, the inhibition [7] was “Active” and the CC50 at 24 h [2] was > 128 µM. The selectivity ratio [6] was > 2.1 and the inhibition [3] was 89.9%.

In the case of C=CCONC(=O)CN1C(=O)S/C(=C\c2ccccc2)C1=O, the IC50 [1] is reported as 20 to 160 µM, the CC50 at 24 h [2] is reported as > 128 µM and the inhibition [3] is reported as 59%.

With CC(C(=O)NOCc1ccccc1)N1C(=O)CSC1=O (centres undefined) the IC50 [1] was 20 to 160 µM, the CC50 at 24 h [2] was > 128 µM and the inhibition [3] was 78.1%.

For CC(C(=O)NOCc1ccccc1)N1C(=O)S/C(=C\c2ccccc2)C1=O (centres undefined), the IC50 [1] was 20 to 160 µM, the CC50 at 24 h [2] was > 128 µM and the inhibition [3] was 93.3%. For the same molecule, the percent inhibition of intracellular bacterial growth at 10 µM [4] was 46.9%.

Work on CC(C)C[C@H](NP(=O)(O)O[C@@H]1O[C@@H](C)[C@H](O)[C@@H](O)[C@H]1O)C(=O)N[C@@H](Cc1c[nH]c2ccccc12)C(=O)O [PHOSPHORAMIDON] yielded an IC50 [1] of 20 to 160 µM and an inhibition [3] of 78%.

With CC(C(=O)NOCc1ccccc1)N1C(=O)S/C(=C\c2ccc(C(F)(F)F)cc2)C1=O (centres undefined) the IC50 [1] was 20 to 160 µM, the CC50 at 24 h [2] was > 128 µM and the inhibition [3] was 16.3%. It also gave a percent inhibition of intracellular bacterial growth at 10 µM [4] of 19.4%.

With C=CCONC(=O)C(C)N1C(=O)S/C(=C\c2ccc(C(F)(F)F)cc2)C1=O (centres undefined) the IC50 [1] was 20 to 160 µM, the CC50 at 24 h [2] was > 128 µM and the inhibition [5] was “inactive”. It also gave an inhibition [3] of 44.5%.

With O=C(CN1C(=O)CSC1=O)NOCc1ccccc1 the IC50 [1] was 20 to 160 µM, the CC50 at 24 h [2] was > 128 µM and the inhibition [3] was 31.9%.

In the case of C=CCONC(=O)CN1C(=O)S/C(=C\c2ccc(C(F)(F)F)cc2)C1=O, the IC50 [1] is reported as 20 to 160 µM, the CC50 at 24 h [2] is reported as > 128 µM and the inhibition [5] is reported as “inactive”. The inhibition [3] was 87.2%.

With C=CCONC(=O)CN1C(=O)S/C(=C\c2ccc(F)cc2)C1=O the IC50 [1] was 20 to 160 µM, the CC50 at 24 h [2] was > 128 µM and the inhibition [3] was 69.8%.

With CC/C(=C(\c1ccccc1)c1ccc(OCCN(C)C)cc1)c1ccccc1 [TAMOXIFEN] the CC50 at 24 h [2] was 11.1 µM.

For C=CCONC(=O)C(C)N1C(=O)S/C(=C\c2ccccc2)C1=O (centres undefined), the IC50 [1] was 20 to 160 µM, the CC50 at 24 h [2] was > 128 µM and the inhibition [3] was 13%.

With O=C(CN1C(=O)S/C(=C\c2ccc(C(F)(F)F)cc2)C1=O)NOCc1ccccc1 the IC50 [1] was 38 µM, the inhibition in vivo at 100 µM [8] was 70.4% and the CC50 at 24 h [2] was > 128 µM. It also gave an inhibition [3] of 64.9% and a percent inhibition of intracellular bacterial growth at 10 µM [4] of 48.8%.
